The values that follow come from ChEMBL document CHEMBL1150419, “Structure-activity relationships of a peptide inhibitor of the human FcRn:human IgG interaction” (Bioorg Med Chem, 2008).

pIC50, pKd: −log10 of the molar value.

The target of data set [1] is T1, IgG receptor FcRn large subunit p51 (Homo sapiens, UniProt P55899). Put plainly: Inhibition of human IgG binding to soluble human FcRn by ELISA. The gist of the method:
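Biotinylated soluble human FcRn immobilized on neutravidin plates, incubated with hIgG (3 nM, constant) and peptide at varying concentrations for 2 h at 37 °C. After washing, bound hIgG detected with peroxidase-conjugated hIgG-specific Fab fragments.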

Data set [2] can be described thus: Stability in presence of subtilisin assessed as intact peptide after 1 hr. The data set is classed as ADME. As to conditions: subtilisin (protease solution); read-out: Stability. The gist of the method: (§1)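 Peptide dissolved in PBS at 0.3 mg/mL and treated with a 470-fold molar excess of Subtilisin Carlsberg. The fraction of intact peptide remaining was recorded.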

A short description of data set [3]: Stability in presence of subtilisin assessed as intact peptide after 18 hrs. In kind it is ADME. To be noted: subtilisin (protease solution); read-out: Stability. The gist of the method: as §1
Data set [4] has as its target T1, IgG receptor FcRn large subunit p51. Put plainly: Binding affinity to human FcRn at pH 6 by surface plasmon resonance assay. The essentials: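 Soluble human FcRn coupled to the dextran surface of a CM5 chip; peptide dilutions flowed over the chip. The equilibrium response at each dilution was plotted against concentration and fitted to a steady-state affinity model to give Kd.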

T1 sequence (P55899 whole entry, the tested form may be a part): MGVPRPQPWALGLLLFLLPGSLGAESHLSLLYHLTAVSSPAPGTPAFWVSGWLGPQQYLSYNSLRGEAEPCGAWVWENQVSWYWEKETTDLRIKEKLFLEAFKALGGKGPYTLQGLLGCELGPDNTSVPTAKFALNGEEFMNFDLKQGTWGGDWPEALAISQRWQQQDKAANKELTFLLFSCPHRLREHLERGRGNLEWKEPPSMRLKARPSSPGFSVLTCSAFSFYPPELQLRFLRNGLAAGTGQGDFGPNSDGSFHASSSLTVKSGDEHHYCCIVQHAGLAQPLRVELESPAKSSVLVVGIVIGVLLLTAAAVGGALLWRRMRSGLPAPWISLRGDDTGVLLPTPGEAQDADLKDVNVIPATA

The compound `CC(C)C[C@@H](C(=O)N[C@@H](Cc1ccc(O)cc1)C(=O)N1CCC[C@H]1C(=O)N[C@@H](CS)C(=O)O)N(C)C(=O)CNC(=O)[C@@H](C)NC(=O)[C@H](Cc1ccccc1)NC(=O)[C@H](Cc1cnc[nH]1)NC(=O)CNC(=O)[C@@H](C)N(C)C(=O)[C@@H](NC(=O)[C@H](Cc1ccccc1)NC(=O)[C@@H](N)CCCNC(=N)N)C(C)(C)S` had a pIC50 in data set [1] of 5.10. Besides, the remaining at 1 h in data set [2] stood at 100%. Further, the remaining at 18 h in data set [3] is 95%.
In the case of `CC(C)C[C@H](NC(=O)CNC(=O)CNC(=O)[C@H](Cc1ccccc1)NC(=O)[C@H](Cc1cnc[nH]1)NC(=O)CNC(=O)[C@@H](NC(=O)[C@@H](NC(=O)[C@H](Cc1ccccc1)NC(=O)[C@H](CCCNC(=N)N)NC(=O)[C@@H](N)CCC(N)=O)C(C)(C)S)[C@@H](C)O)C(=O)N[C@@H](Cc1ccc(O)cc1)C(=O)N1CCC[C@H]1C(=O)N[C@@H](CS)C(=O)N[C@@H](CC(N)=O)C(=O)NCC(=O)N1CCC[C@H]1C(=O)O`, in data set [1], the pIC50 was 5.70. The same compound gave a pKd in data set [4] of 6.60. Moreover, the remaining at 1 h in data set [2] is 5%. Also, the remaining at 18 h in data set [3] was determined as 0%.
In data set [1], `C[C@@H](O)[C@H](NC(=O)[C@@H](NC(=O)[C@H](Cc1ccccc1)NC(=O)[C@H](CCCN=C(N)N)NC(=O)[C@@H](N)CCC(N)=O)C(C)(C)S)C(=O)NCC(=O)N[C@@H](Cc1cnc[nH]1)C(=O)N[C@@H](Cc1ccccc1)C(=O)N[C@H](Cc1ccccc1)C(=O)NCC(=O)N1CCC[C@H]1C(=O)N[C@@H](Cc1ccc(O)cc1)C(=O)N1CCC[C@H]1C(=O)N[C@@H](CS)C(=O)N[C@@H](CC(N)=O)C(=O)NCC(=O)N1CCC[C@H]1C(=O)O` gave a pIC50 of 4.41. The negative-log Kd (pKd) in data set [4] was 4.74. Further, the remaining at 1 h in data set [2] came out at 5%. For the same compound, the remaining at 18 h in data set [3] was determined as 0%.
